Assay results: ChEMBL document CHEMBL5724801, “EUbOPEN Chemogenomics Library - Multiplex” (2024)
Several values for one entry are separate records, joined by “and”; a condition that tells them apart may be missing. Identical values can stand only once.

Tested on: Fibroblast
Experiment: Multiplex assay against human fibroblast
Format: toxicity, cell-based
Method in brief: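 Live cells were stained at seeding with Hoechst33342, BioTracker Green Microtubule Cytoskeleton Dye, MitoTracker Red and Annexin V Alexa Fluor 680. Following compound addition, they were imaged on a CQ1 microscope at 37°C and 5% CO2 and gated by CellPathfinder machine learning into Hoechst high-intensity objects or normal cells, with normal cells split into healthy, pyknosed or fragmented nuclei and pyknosed cells into mitotic or apoptotic. Tubulin, mitochondrial-mass and membrane-permeability phenotypes are per cents of healthy-nucleus cells.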

[1] = 12 h, 1 µM, compound concentration 1 uM
[2] = 12 h, 10 µM, compound concentration 10 uM
[3] = 24 h, 1 µM, compound concentration 1 uM
[4] = 24 h, 10 µM, compound concentration 10 uM
[5] = 48 h, 1 µM, compound concentration 1 uM
[6] = 48 h, 10 µM, compound concentration 10 uM

In the case of `N#Cc1ccnc(Nc2cc(C3CCN(C4COC4)CC3)cc(N3CCC(F)(F)C3)n2)c1`, the “Population Apoptotic (%)” value [1] is reported as 14.12% and 22.64%, the “Population Fragmented Nuclei (%)” value [1] is reported as 18.52% and 8.85% and the “Population Healthy Nuclei (%)” value [1] is reported as 42.13% and 67.7%. For the same compound, the “Population Hoechst High Intensity Objects (%)” value [1] was 0%, the “Population Membrane Permeable-Phenotype (%)” value [1] was 3.3% and 2.61% and the “Population Mitochondria Different-Phenotype (%)” value [1] was 16.48% and 9.8%. For the same compound, the “Population Mitotic Cells (%)” value [1] was 85.88% and 77.36%, the “Population Normal (%)” value [1] was 100% and the “Population Pyknosed Nuclei (%)” value [1] was 39.35% and 23.45%. For the same compound, the “Population Tubulin-Different-Phenotype (%)” value [1] was 31.87% and 33.33%, the “Total Cell Count” value [1] was 216 and 226 and the “Population Apoptotic (%)” value [2] was 60.19% and 71.72%. The “Population Fragmented Nuclei (%)” value [2] was 13.02% and 15.68%, the “Population Healthy Nuclei (%)” value [2] was 36.74% and 30.81% and the “Population Hoechst High Intensity Objects (%)” value [2] was 0% and 0.54%. For the same compound, the “Population Mitochondria Different-Phenotype (%)” value [2] was 35.44% and 45.61%, the “Population Mitotic Cells (%)” value [2] was 39.81% and 28.28% and the “Population Normal (%)” value [2] was 100% and 99.46%. For the same compound, the “Population Pyknosed Nuclei (%)” value [2] was 50.23% and 53.51%, the “Population Tubulin-Different-Phenotype (%)” value [2] was 45.57% and 73.68% and the “Total Cell Count” value [2] was 215 and 186. For the same compound, the “Population Apoptotic (%)” value [3] was 7.81% and 14%, the “Population Fragmented Nuclei (%)” value [3] was 19.58% and 9.81% and the “Population Healthy Nuclei (%)” value [3] was 53.75% and 66.82%. The “Population Hoechst High Intensity Objects (%)” value [3] was 0%, the “Population Membrane Permeable-Phenotype (%)” value [3] was 5.43% and 4.2% and the “Population Mitochondria Different-Phenotype (%)” value [3] was 19.38% and 23.08%. The “Population Mitotic Cells (%)” value [3] was 92.19% and 86%, the “Population Normal (%)” value [3] was 100% and the “Population Pyknosed Nuclei (%)” value [3] was 26.67% and 23.36%. The “Population Tubulin-Different-Phenotype (%)” value [3] was 29.46% and 47.55%, the “Total Cell Count” value [3] was 240 and 214 and the “Population Apoptotic (%)” value [4] was 58.59% and 84.62%. The “Population Fragmented Nuclei (%)” value [4] was 13.17% and 9.55%, the “Population Healthy Nuclei (%)” value [4] was 38.54% and 39.33% and the “Population Hoechst High Intensity Objects (%)” value [4] was 0% and 0.56%. For the same compound, the “Population Membrane Permeable-Phenotype (%)” value [4] was 10.13% and 20%, the “Population Mitochondria Different-Phenotype (%)” value [4] was 32.91% and 55.71% and the “Population Mitotic Cells (%)” value [4] was 41.41% and 15.38%. The “Population Normal (%)” value [4] was 100% and 99.44%, the “Population Pyknosed Nuclei (%)” value [4] was 48.29% and 51.12% and the “Population Tubulin-Different-Phenotype (%)” value [4] was 37.97% and 78.57%. The “Total Cell Count” value [4] was 205 and 179, the “Population Fragmented Nuclei (%)” value [5] was 19.03% and 11.35% and the “Population Healthy Nuclei (%)” value [5] was 63.97% and 74.24%. The “Population Hoechst High Intensity Objects (%)” value [5] was 0%, the “Population Membrane Permeable-Phenotype (%)” value [5] was 2.53% and 2.94% and the “Population Mitochondria Different-Phenotype (%)” value [5] was 21.52% and 11.18%. For the same compound, the “Population Mitotic Cells (%)” value [5] was 92.86% and 57.58%, the “Population Normal (%)” value [5] was 100% and the “Population Pyknosed Nuclei (%)” value [5] was 17% and 14.41%. For the same compound, the “Population Tubulin-Different-Phenotype (%)” value [5] was 32.91% and 54.12%, the “Total Cell Count” value [5] was 247 and 229 and the “Population Apoptotic (%)” value [6] was 59.57% and 79.01%. For the same compound, the “Population Fragmented Nuclei (%)” value [6] was 13% and 11.52%, the “Population Healthy Nuclei (%)” value [6] was 44.84% and 46.07% and the “Population Hoechst High Intensity Objects (%)” value [6] was 0% and 0.52%. For the same compound, the “Population Membrane Permeable-Phenotype (%)” value [6] was 7% and 15.91%, the “Population Mitochondria Different-Phenotype (%)” value [6] was 36% and 20.45% and the “Population Mitotic Cells (%)” value [6] was 40.43% and 20.99%. For the same compound, the “Population Normal (%)” value [6] was 100% and 99.48%, the “Population Pyknosed Nuclei (%)” value [6] was 42.15% and 42.41% and the “Population Tubulin-Different-Phenotype (%)” value [6] was 37% and 56.82%. The “Total Cell Count” value [6] was 223 and 192.

For `Cc1cc(Nc2ncc(Cl)c(Nc3ccccc3S(=O)(=O)C(C)C)n2)c(OC(C)C)cc1C1CCNCC1` [CERITINIB], the “Population Apoptotic (%)” value [1] was 11.76% and 21.15%, the “Population Fragmented Nuclei (%)” value [1] was 7.37% and 5.85% and the “Population Healthy Nuclei (%)” value [1] was 53.46% and 68.78%. For the same compound, the “Population Hoechst High Intensity Objects (%)” value [1] was 0%, the “Population Membrane Permeable-Phenotype (%)” value [1] was 4.31% and 0.71% and the “Population Mitochondria Different-Phenotype (%)” value [1] was 43.1% and 31.21%. The “Population Mitotic Cells (%)” value [1] was 88.24% and 78.85%, the “Population Normal (%)” value [1] was 100% and the “Population Pyknosed Nuclei (%)” value [1] was 39.17% and 25.37%. The “Population Tubulin-Different-Phenotype (%)” value [1] was 63.79% and 60.99%, the “Total Cell Count” value [1] was 217 and 205 and the “Population Apoptotic (%)” value [2] was 42.37% and 52.35%. For the same compound, the “Population Fragmented Nuclei (%)” value [2] was 13.51% and 3.96%, the “Population Healthy Nuclei (%)” value [2] was 22.7% and 22.28% and the “Population Hoechst High Intensity Objects (%)” value [2] was 0%. For the same compound, the “Population Mitochondria Different-Phenotype (%)” value [2] was 7.14% and 6.67%, the “Population Mitotic Cells (%)” value [2] was 57.63% and 47.65% and the “Population Normal (%)” value [2] was 100%. For the same compound, the “Population Pyknosed Nuclei (%)” value [2] was 63.78% and 73.76%, the “Population Tubulin-Different-Phenotype (%)” value [2] was 38.1% and 77.78% and the “Total Cell Count” value [2] was 185 and 202. For the same compound, the “Population Apoptotic (%)” value [3] was 20% and 32.43%, the “Population Fragmented Nuclei (%)” value [3] was 9.43% and 7.69% and the “Population Healthy Nuclei (%)” value [3] was 68.03% and 74.52%. The “Population Hoechst High Intensity Objects (%)” value [3] was 0%, the “Population Membrane Permeable-Phenotype (%)” value [3] was 4.22% and 0% and the “Population Mitochondria Different-Phenotype (%)” value [3] was 29.52% and 27.74%. For the same compound, the “Population Mitotic Cells (%)” value [3] was 80% and 67.57%, the “Population Normal (%)” value [3] was 100% and the “Population Pyknosed Nuclei (%)” value [3] was 22.54% and 17.79%. For the same compound, the “Population Tubulin-Different-Phenotype (%)” value [3] was 62.05% and 63.23%, the “Total Cell Count” value [3] was 244 and 208 and the “Population Apoptotic (%)” value [4] was 65.28% and 58.33%. The “Population Fragmented Nuclei (%)” value [4] was 19.9% and 22.16%, the “Population Healthy Nuclei (%)” value [4] was 43.37% and 59.28% and the “Population Hoechst High Intensity Objects (%)” value [4] was 0%. For the same compound, the “Population Mitochondria Different-Phenotype (%)” value [4] was 12.94% and 7.83%, the “Population Mitotic Cells (%)” value [4] was 34.72% and 41.67% and the “Population Normal (%)” value [4] was 100%. For the same compound, the “Population Pyknosed Nuclei (%)” value [4] was 36.73% and 18.56%, the “Population Tubulin-Different-Phenotype (%)” value [4] was 37.65% and 81.74% and the “Total Cell Count” value [4] was 196 and 194. For the same compound, the “Population Fragmented Nuclei (%)” value [5] was 13.85% and 7.43%, the “Population Healthy Nuclei (%)” value [5] was 77.7% and 84.65% and the “Population Hoechst High Intensity Objects (%)” value [5] was 0%. For the same compound, the “Population Membrane Permeable-Phenotype (%)” value [5] was 1.74% and 1.75%, the “Population Mitochondria Different-Phenotype (%)” value [5] was 11.74% and 9.94% and the “Population Mitotic Cells (%)” value [5] was 88% and 50%. For the same compound, the “Population Normal (%)” value [5] was 100%, the “Population Pyknosed Nuclei (%)” value [5] was 8.45% and 7.92% and the “Population Tubulin-Different-Phenotype (%)” value [5] was 36.09% and 50.88%. The “Total Cell Count” value [5] was 296 and 202, the “Population Apoptotic (%)” value [6] was 73.33% and 50% and the “Population Fragmented Nuclei (%)” value [6] was 20.63% and 58.73%. The “Population Healthy Nuclei (%)” value [6] was 71.43% and 38.1%, the “Population Hoechst High Intensity Objects (%)” value [6] was 0% and the “Population Mitotic Cells (%)” value [6] was 26.67% and 50%. The “Population Normal (%)” value [6] was 100%, the “Population Pyknosed Nuclei (%)” value [6] was 7.94% and 3.17% and the “Population Tubulin-Different-Phenotype (%)” value [6] was 31.85% and 58.33%. For the same compound, the “Total Cell Count” value [6] was 189.
